Columns and labels:
α9^α10TM2TM3loop = experiment: ACh-evoked currents, two-electrode voltage-clamp in X. laevis oocytes; format: cell-based, rat; settings: 1 mM ACh; α9^α10TM2TM3loop injected alone or co-injected with α9
Method in brief: (§1)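 Rat subunit cRNAs (0.01–1.0 ng in 50 nl water, 1:1 molar ratio when co-injected) were injected into stage V–VI X. laevis oocytes kept in Barth's solution at 18 °C. Oocytes were preloaded 3 h with 100 µM BAPTA-AM.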

α9E202Qα10 = experiment: as above; format: cell-based, rat; settings: 1 mM ACh; α9E202Qα10 mutant receptor
Method in brief: as §1

homomeric α9 nAChR = settings: cited from earlier work
α9α10^α9TM2TM3loop = α9α10^α9TM2TM3loop (Rattus norvegicus, UniProt P43144+Q9JLB5, A292S/P291A/S288I/S294N); experiment: ACh-evoked currents, two-electrode voltage-clamp in X. laevis oocytes; format: cell-based; settings: prolonged (1 min) ACh application
Chain of α9α10^α9TM2TM3loop (P43144 26-479, stated change not applied): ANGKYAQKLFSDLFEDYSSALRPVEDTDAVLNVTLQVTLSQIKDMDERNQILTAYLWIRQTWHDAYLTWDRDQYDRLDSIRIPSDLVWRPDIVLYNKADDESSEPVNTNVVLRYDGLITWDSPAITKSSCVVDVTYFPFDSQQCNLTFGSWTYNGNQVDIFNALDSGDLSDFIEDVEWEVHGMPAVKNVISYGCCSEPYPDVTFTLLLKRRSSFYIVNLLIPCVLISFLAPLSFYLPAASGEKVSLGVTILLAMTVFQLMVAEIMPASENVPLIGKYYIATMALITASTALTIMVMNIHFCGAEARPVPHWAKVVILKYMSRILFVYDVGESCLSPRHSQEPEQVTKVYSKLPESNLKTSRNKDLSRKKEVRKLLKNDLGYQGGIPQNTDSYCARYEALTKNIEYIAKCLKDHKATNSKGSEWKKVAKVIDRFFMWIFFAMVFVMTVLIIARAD
Chain of α9α10^α9TM2TM3loop (Q9JLB5 25-447 S288I/P291A/A292S/S294N): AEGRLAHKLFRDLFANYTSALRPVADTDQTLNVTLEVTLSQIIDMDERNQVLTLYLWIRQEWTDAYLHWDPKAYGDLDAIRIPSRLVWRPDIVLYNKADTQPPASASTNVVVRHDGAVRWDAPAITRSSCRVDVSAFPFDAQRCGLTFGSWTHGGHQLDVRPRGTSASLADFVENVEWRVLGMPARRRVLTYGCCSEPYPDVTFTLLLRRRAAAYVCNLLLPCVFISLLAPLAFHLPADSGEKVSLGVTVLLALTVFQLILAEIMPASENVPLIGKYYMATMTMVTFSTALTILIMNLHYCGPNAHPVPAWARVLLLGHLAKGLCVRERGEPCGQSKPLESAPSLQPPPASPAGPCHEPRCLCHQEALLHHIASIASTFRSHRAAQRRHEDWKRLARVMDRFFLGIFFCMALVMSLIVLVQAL

α9α10 nAChR = α9α10 nAChR (Rattus norvegicus, UniProt P43144+Q9JLB5); settings: prolonged ACh application; cited from earlier work
Chain of α9α10 nAChR (P43144 26-479): as the sequence (P43144 26-479, stated change not applied) above
Chain of α9α10 nAChR (Q9JLB5 25-447): as the sequence (Q9JLB5 25-447 S288I/P291A/A292S/S294N) above, with I264S, A267P, S268A, N270S counted along it

α9E72Qα10 = experiment: ACh-evoked currents, two-electrode voltage-clamp in X. laevis oocytes; format: cell-based, rat; settings: 1 mM ACh; α9E72Qα10 mutant receptor
Method in brief: as §1

For `CC(=O)OCC[N+](C)(C)C` [ACh, Acetylcholine], which “response to ACh (in words)” value (α9^α10TM2TM3loop) is on record?
The value was “did not render functional receptors”.

What about the “response to ACh (in words)” value (α9E202Qα10) of the same compound?
Its value is “failed to respond”.

What about the “maximal amplitude of responses” value (homomeric α9 nAChR; 100 µM ACh, absence of extracellular Ca^2+) of the same compound?
The value was 182 ± 20 nA.

And the EC50 (homomeric α9 nAChR; ACh concentration-response, ref 45 (Verbitsky et al. 2000))?
The EC50 was 11.4 ± 0.8 µM.

And the “remaining current after 20 s of the peak response to ACh” value (“remaining current after 20 s” below) (homomeric α9 nAChR; prolonged application of a high ACh concentration)?
The value was 94.9 ± 1.6%.

And the “remaining current after 20 s” value (α9α10^α9TM2TM3loop)?
The value was 61.9 ± 4.6%.

And the “remaining current after 20 s” value (α9α10 nAChR)?
Its value is 57.1 ± 4.3%.

What about the “response to ACh (in words)” value (α9E72Qα10) of the same compound?
Its value is “failed to respond”.

Source: article PMC11335262 (Cellular and Molecular Life Sciences: CMLS, 2024)
